# Autophagy mod: autophagy modulators in MEF cells, primary screen, imaging, high-content, MEF GFP-LC3 | MEF GFP-LC3 puncta imaging; test concentration mostly 10 µM | hit rate 0.98% among 190,000 | calls only at 10 µM (by protocol);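 active = percentage of spot-positive cells more than 3 SD above its plate mean, without a fluorescence outlier flag or 80% toxicity; inconclusive = no clear call, values can overlap the other calls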
# MT stabilize HCS: microtubule stabilizers in HeLa cells, primary screen, imaging, high-content imaging. HeLa tubulin immunostaining HCS, 24 h; share of cells brighter than vehicle mean+2SD. % tubulin-high responders, % at 10 µM. hit rate 0.83% among 200,000. AID 2205, 2009;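 active = plate Z-score above 3 for both tubulin-high and condensed-nucleus cell shares, with cell loss under 80%, at 10 µM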;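 note: anti alpha tubulin signal scored within the nucleus-defined area of each cell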
# bCat nuc transl: modulators of beta-catenin nuclear translocation, primary screen, imaging, HeLa cells, immunofluorescence, high-content. nuclear translocation activity, % at 5 µM. hit rate 0.3% among 190,000. AID 1665, 2009;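 active = nuclear translocation activity above 50% at 5 µM, with a well cell count of 50 or more; inconclusive = wells under 50 cells across six images, flagged as toxic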;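 note: per-cell ratio of nuclear to cytoplasmic median beta-catenin stain intensity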
#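 Test system: human HeLa cells, native beta-catenin. Compound dosing: 5 µM primary single dose, 0.1% DMSO, 0.02–20 µM confirmation series. Incubation: compound exposure 24 h at 37°C. Detection: beta-catenin immunostaining with DAPI counterstain, 20x imaging, 6 fields/well. Read-out basis: Nuclear/cytoplasmic beta-catenin signal ratio, % activation.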
# Ins promoter up: insulin promoter activators in MIN6 cells, imaging, high-content screening, mouse beta cells. MIN6 insulin promoter-GFP reporter; hits give high values. z-score at 5 µM. hit rate 0.3% among 190,000;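 active = z-score above 3 at 5 µM with at least 500 cells counted in the well; inconclusive = wells under 500 cells, flagged as cytotoxic or low count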
# Numbers stand for hits; - = inactive; ? = inconclusive; . = no result shown; + = active, no number. The list is not random: actives were taken first. Their share in the collection is about 1.9%.
SMILES,Autophagy mod,MT stabilize HCS,bCat nuc transl,Ins promoter up
O=C(c1ccc(F)cc1)N1CCN2C(=O)c3ccccc3C12c1ccc(Cl)cc1 (stereo not drawn),-,-,-,-
CCN(CC)CCOC(=O)c1ccc(NC(=O)c2cn(-c3ccccc3)nc2-c2cccs2)cc1,-,-,-,-
COc1ccc(CCNc2nc3ccccc3n3nnnc23)cc1OC,-,-,.,-
COc1ccccc1NC(=S)N1CCC(c2nc3cc(C)c(C)cc3[nH]2)CC1,-,-,-,-
CC(=O)N1CCN(Cc2nc3cc(NC(=O)Nc4ccccc4)ccc3n2C)CC1,-,-,-,-
CCN(CC)c1nc(C)c(C(=S)Nc2cc([N+](=O)[O-])ccc2Cl)s1,+,-,.,-
Cc1cc(Cl)ccc1OC(C)C(=O)Nc1ccccc1N1CCOCC1 (stereo not drawn),+,-,-,-
COc1ccc(C(=O)NC2CCN(C(=S)Nc3ccc(C)cc3)CC2)cc1,-,-,-,-
CC1CCN(Cc2ccc(NC(=O)C3CCN(c4nnc(-n5cccc5)s4)CC3)cc2)CC1,+,-,-,-
Nc1nnn(CC(=O)N/N=C/c2cn[nH]c2-c2ccccc2)n1,.,.,-,-
Cc1cc2c3c(c1)C1(C(=O)N3C(C)(C)CC2C)C(C#N)=C(N)Oc2n[nH]c(C)c21 (stereo not drawn),-,17.4,.,-
Cc1ccc2[nH]c3c(c2c1)CN(C(=O)CN1CCN(c2cccc(C)c2C)CC1)CC3,-,-,.,-
Cc1cccc2sc(NC(=O)C3CCCN(S(=O)(=O)c4cccc5nonc45)C3)nc12 (stereo not drawn),+,-,-,6.61
COc1ccc(C(=O)NCC(=O)NCC(=O)OCc2ccc(Br)cc2)cc1,-,-,-,-
N=c1c(-c2nc3ccccc3[nH]2)cc(C(=O)c2cccs2)nn1-c1ccc(Cl)cc1,+,-,.,.
Cc1cc(/C=N/n2cnnc2)c(O)c([N+](=O)[O-])c1,-,-,-,-
Cc1cc(C)nc(SCc2ccc(C(=O)N/N=C/c3ccncc3)cc2)n1,-,-,-,-
O=C1CN(C(=O)COC(=O)c2ccccc2NCc2ccco2)c2ccccc2N1,-,-,-,-
Cn1c(C(=O)N2CCC(C(=O)N3CCN(Cc4ccc5c(c4)OCO5)CC3)CC2)cc2sccc21,-,-,-,4.67
Cc1cc(=O)[nH]c(N/N=C/C2=C(N3CCOCC3)C(=C\c3ccc(Cl)cc3)/CC2)n1,+,-,-,-
COc1ccccc1N=C1SC(C(=O)Nc2cccc(Cl)c2Cl)C(N)=C1C(N)=O (stereo not drawn),.,.,62,-
O=S(=O)(c1ccc(Cl)cc1)N1c2ccccc2Oc2nc3ccccc3nc21,-,24.5,-,.
CCOc1ccccc1N1CC(C(=O)Nc2ccccc2N2CCOCC2)CC1=O (stereo not drawn),-,-,-,-
COc1ccc(OC)c(C2C=C(c3ccc(C)c(C)c3)Nc3nnnn32)c1 (stereo not drawn),.,.,-,-
Cc1cc(C)c2nc(SCC#N)cc(C)c2c1,-,-,-,-
SMILES,Autophagy mod,MT stabilize HCS,bCat nuc transl,Ins promoter up
COc1ccccc1N1CCN(C(=O)CSc2nnc3c4ccccc4nc(Cc4ccccc4)n23)CC1,-,-,-,-
O=C(NCc1ccco1)C1CC(c2cc(C(F)(F)F)cc(C(F)(F)F)c2)=NO1 (stereo not drawn),.,.,92.2,-
CC(C)C(C)(C#N)NC(=O)CSc1nnc(C(F)(F)F)n1C (stereo not drawn),-,-,-,3.02
CCCNCC1C(Oc2ccc(Cl)cc2Cl)C(=O)N1c1cccc(C)c1C (stereo not drawn),+,-,-,-
Cc1oncc1C(=O)NC(C)C,-,-,-,-
CSc1ccc(CN2CCCC(CNC(=O)c3ccc(F)cc3)C2)cc1 (stereo not drawn),-,-,-,-
C=CCN1C(=O)/C(=C/c2ccc(OCC(=O)O)cc2)S/C1=N/c1nccs1,-,-,-,-
COC(=O)CSC1=C(C#N)C(c2ccsc2)CC(=O)N1 (stereo not drawn),-,45,-,-
Nc1ccc2c(c1)Cc1cc([N+](=O)[O-])ccc1-2,+,-,-,.
CCCNC(=O)OCc1cccnc1Sc1ccc(C)cc1,-,-,-,-
C=CCOc1ccc(/C(O)=C2\C(=O)C(=O)N(CCN(C)C)C2c2cccs2)cc1 (stereo not drawn),+,-,-,-
CCOC(=O)COC(=O)c1ccc(Oc2cc(C)nc(SC)n2)cc1,-,-,-,.
Cc1nnc(SCC(=O)N(C)C2CCS(=O)(=O)C2)n1Cc1ccccc1 (stereo not drawn),-,-,-,-
CC(C)(C)C(=O)Cn1ncc(Cl)c(Cl)c1=O,+,-,-,?
Cc1cc(=O)oc2cc(OCC3CC(c4ccc(Br)cc4)=NO3)ccc12 (stereo not drawn),-,20.4,-,-
Cc1nn(-c2ccccc2)c(C)c1/C=N/NC(=O)c1cc(-c2cccs2)[nH]n1,-,8.9,162,-
COc1ccc(/C=N/NC(N)=S)cc1OC(=O)c1ccccc1,-,37.5,-,-
NC(=O)CSc1nnc(-c2ccccn2)n1N,.,.,-,-
COc1cc(/C=N/NC(=O)c2[nH]nc3c2CCc2ccccc2-3)ccc1O,-,24,-,-
C=CCn1c(SCC(=O)c2ccc(F)cc2)nnc1-c1ccc2c(c1)OCO2,-,-,-,.
COc1ccc(S(=O)(=O)Nc2cc3c4c(oc3c3ccccc23)CCCC4=O)cc1,-,24.9,-,-
Cc1nn(-c2ccccc2)c(C)c1/C=N/NC(=O)c1cc(-c2ccc(Cl)s2)[nH]n1,-,16,119,-
COc1c(C)cc(C(=O)C2CCCN(Cc3cnc(N4CCOCC4)s3)C2)cc1C (stereo not drawn),-,-,-,-
CN1CCN(c2ccc([N+](=O)[O-])cc2C(=O)N2CCOCC2)CC1,-,-,-,-
Cc1noc(C)c1COc1cccc(C(=O)NCCc2c[nH]c3ccccc23)c1,-,23.9,-,-
SMILES,Autophagy mod,MT stabilize HCS,bCat nuc transl,Ins promoter up
CN(C)CCCN(C(=O)c1cccs1)c1nc(-c2ccccc2)cs1,+,-,-,-
O=C(c1cc2cc([N+](=O)[O-])ccc2s1)N1CCCCC1,-,-,-,-
COc1ccccc1N1CCN(C(=O)c2c(-c3ccccc3)noc2C)CC1,-,28,126,-
O=C1CN(c2ccc(Cl)cc2)C2(CCCCC2)S1,-,-,.,-
CCOC(=O)c1c(C)c(C(=O)Nc2ccccc2)c(C)n1CC,-,-,-,-
COC(=O)Nc1nnc(COc2cccc(C)c2)s1,-,-,-,-
Cc1ccc([N+](=O)[O-])c(C(=O)N/N=C/c2cccs2)c1,.,.,-,-
CCC/C(O)=C1\C(=O)CC(C)(C)CC1=Nc1ccc(OC)cc1OC,-,-,76.1,.
CC/C(=N/Nc1ccccc1)c1cnnc(-c2ccccc2)n1,+,-,-,-
Cc1ccc(NC(=O)CSc2nnc(-c3ccco3)c(-c3ccco3)n2)cc1,-,29.2,96.8,-
c1ccc(CCNc2nc3ccccc3n3nnnc23)cc1,+,-,-,-
COc1ccc(S(=O)(=O)N2c3cc(Cl)ccc3Oc3nc4ccccc4nc32)cc1,+,-,-,-
CN(C)c1ccc(/C=C/C=C2/SC(=S)N(c3ccccc3)C2=O)cc1,+,-,.,.

# High-throughput results as filed in PubChem BioAssay.
